The source made the active and inactive calls. The rule behind the calls is not given here.
Experiments:
[1] = Inhibition of jack bean beta-D-mannosidase; design: species or system Canavalia ensiformis
[2] = Inhibition of sweet almonds beta-D-glucosidase; design: species or system Prunus dulcis
[3] = Inhibition of yeast alpha-D-glucosidase; design: species or system Saccharomyces
In short: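 α-Glucosidase (500 units/mL) with p-nitrophenyl glucopyranoside (0.7 mM final) in 50 mM phosphate buffer pH 6.9, 1% v/v DMSO, 37 °C, 10 min, with or without a range of inhibitor concentrations. Stopped with an equal volume of 100 mM Na2CO3, and p-nitrophenol read at 400 nm. Rate taken from the linear slope of 1-min readings. IC50 derived by kinetic fitting.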

Canavalia ensiformis = experiment: Inhibition of jack bean beta-D-mannosidase at 800 uM
Prunus dulcis = experiment: Inhibition of sweet almonds beta-D-glucosidase at 800 uM

Row | Compound | IC50 [1] | IC50 [2] | IC50 [3] | Activity (Canavalia ensiformis) | Activity (Prunus dulcis)
1 | CC(C)=CCc1ccc(-c2oc3c(CC=C(C)C)c(O)c(CC=C(C)C)c(O)c3c(=O)c2O)cc1O [DORSILURIN F] | 192 µM | 117 µM | 4.13 µM |  | 
2 | C=C(C)[C@@H](O)Cc1ccc(-c2oc3c(CC=C(C)C)c(O)c(CC=C(C)C)c(O)c3c(=O)c2O)cc1O [DORSILURIN G] | 232 µM | 431 µM | 7.51 µM |  | 
3 | C=C(C)[C@@H](O)Cc1ccc(-c2oc3c(CC=C(C)C)c(O)c4c(c3c(=O)c2O)OC(C)(C)CC4)cc1O [DORSILURIN H] |  | 671 µM | 24 µM | inactive | 
4 | C=C(C)[C@@H](O)Cc1ccc(-c2oc3c4c(c(CC=C(C)C)c(O)c3c(=O)c2O)OC(C)(C)CC4)cc1O [DORSILURIN I] |  | 431 µM | 21.5 µM | inactive | 
5 | CC(C)=CCc1ccc(-c2oc3c4c(c5c(c3c(=O)c2O)OC(C)(C)CC5)OC(C)(C)CC4)cc1O [DORSILURIN K] |  |  | 44 µM | inactive | inactive

Further molecules by falling IC50 [3], results first:

Row | IC50 [1] | IC50 [2] | IC50 [3] | Activity (Canavalia ensiformis) | Activity (Prunus dulcis) | Compound
6 |  |  | 426 µM |  |  | OC[C@H]1NC[C@H](O)[C@@H](O)[C@@H]1O [DUVOGLUSTAT]
7 | 518 µM | 317 µM | 16.9 µM |  |  | CC(C)=CCc1ccc(-c2oc3c(CC=C(C)C)c(O)c4c(c3c(=O)c2O)OC(C)(C)CC4)cc1O [DORSILURIN J]
8 | 358 µM | 422 µM | 11.2 µM |  |  | CC(C)=CCc1c(O)c(CC=C(C)C)c2oc(-c3ccc4c(c3)OC(C)(C)C=C4)c(O)c(=O)c2c1O [DORSILURIN C]

— ChEMBL document CHEMBL1151769, “Triprenylated flavonoids from Dorstenia psilurus and their alpha-glucosidase inhibition properties” (J Nat Prod, 2008)
